Source: PubChem
Shown is part of a subset that was picked to be rich in hits.
bCat KO growth = beta-catenin-lacking colon tumor cell growth suppression; HCT116 beta-catenin knockout viability, CellTiter-Glo, 60 h; active compounds read low; viability, % at 10 µM; 140,000 compounds, 1.5% hits; AID 818;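 active means viability at or under a set limit, the compound median less 4 SD, cut at about 6% in these data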;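 further: 0% = Hyamine 1622 control at 20 µM and 100% = untreated cell control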
HUVEC prolif 384 = human endothelial cell proliferation inhibition. HUVEC proliferation, CellTiter-Glo luminescence, 72 h; active compounds read low. viability, % at 10 µM (by protocol). 86,000 compounds, 1.1% hits;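 active means viability at or below 30%; inactive means viability above 30%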;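 further: 100% = median luminescence of DMSO-only cell control wells on each plate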
HCT116 PTEN-null = growth suppressors of cells with PTEN tumor suppressor deletion; 140,000 compounds, 1.2% hits; viability, % at 10 µM; HCT116 PTEN-null viability, CellTiter-Glo, 60 h; active compounds read low; AID 827;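 active means viability at or below a set limit, 4 SD under the median of all tested compounds, cut at about 3.7% in these data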;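 further: PTEN knockout HCT116 line with beta catenin targeted HCT116 as companion control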
Fibroblast inh = blocks proliferation of human lung fibroblasts; LL 47 human lung fibroblast viability, ATP luminescence; active compounds read low; viability, % at 10 µM; 85,000 compounds, 1.1% hits;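 active means viability at or below 50% in the single dose screen; inactive means viability above 50%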;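 further: compound exposure lasted 72 h before the ATP readout; 100% = median luminescence of untreated cell-only wells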
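material = human LL 47 lung fibroblast cells | dosing = compounds added from tenfold dosing solution, 0.1% DMSO final | timing = overnight cell rest, 72 h compound treatment at 37 °C | measured by = CellTiter-Glo luminescence measuring cellular ATP | evaluation = % viability versus median cells-only luminescence | control set = cell-only wells, no compound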
H69AR growth 86K = growth inhibitors of human H69AR lung tumor cells. viability, % at 10 µM. 85,000 compounds, 6% hits. H69AR lung tumor viability, ATP luminescence, 72 h; active compounds read low. AID 598;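 active means viability at or below 40%; inactive means viability above 40%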;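 further: multidrug resistant small cell line overexpressing MRP-1 efflux transporter; 100% = mean luminescence of untreated control wells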
Starred values were filed as active, the others as inactive; . = no result shown.

SMILES | bCat KO growth | HUVEC prolif 384 | HCT116 PTEN-null | Fibroblast inh | H69AR growth 86K
O=C(C1CC1)N1CCC(c2nc(-c3ccc(S(=O)(=O)N4CCCC4)cc3)no2)CC1 | 97 | 98 | 72 | 109 | 93
O=[N+]([O-])c1ccc(O)c2ncccc12 | 4.1* | . | 4 | . | .
CN1CCN(c2ccc(Cl)cc2NC(=O)c2ccc(S(=O)(=O)N3CCCCCC3)cc2)CC1 | 77 | 35 | 79 | 89 | 2.5*
COc1ccc(CNC(=O)c2c(C)oc3c2C(=O)c2ccccc2C3=O)cc1 | 1.3* | . | 1.3* | . | .
Clc1ccc(OCc2nnc(SCCN3CCCCC3)n2Cc2ccco2)cc1 | 10 | 75 | 16 | 85 | 15*
COc1cc(OC)cc(-c2ncc3ccccn23)c1 | 76 | 81 | 84 | 98 | 38*
COc1cc(NC(=O)c2c(F)c(F)c(F)c(F)c2F)c(OC)cc1Cl | 66 | 45 | 64 | 91 | 14*
COc1ccc(Cl)cc1-n1c(C)ccc1C | 16 | . | 17 | . | .
CCOc1ccccc1C(=O)NC(C)c1ccc2c(c1)OCO2 (stereo not drawn) | 23 | 65 | 26 | 97 | 24*
CCn1c(Cc2ccccc2)nnc1SCC(=O)Nc1ccccc1N1CCOCC1 | 94 | 103 | 91 | 94 | 93
O=C(NCc1ccccn1)C1CCN(S(=O)(=O)N2CCCC2)CC1 | 99 | 92 | 110 | 101 | 100
CCOc1cc2nc(-c3ccc(OC)c(OC)c3)nc(N3CC(C)OC(C)C3)c2cc1OC (stereo not drawn) | 91 | . | 88 | . | .
O=C(NCc1cccs1)c1nc2c(nnn2Cc2ccccc2Cl)c(=O)[nH]1 | 87 | 24* | 98 | 35* | 45
COc1ccc(/C=N/Nc2ccc([N+](=O)[O-])cc2)cc1Cn1cc([N+](=O)[O-])cn1 | 89 | 48 | 93 | 92 | 14*
O=C1COc2ccc(C(=O)/C=C/c3ccccc3)cc2N1 | 10 | . | 8 | . | .
CCOC(=O)N1CCC(NC(=O)CSc2cc(=O)n(C)c3ccc(Cl)cc23)CC1 | . | 69 | . | 99 | 79
CCOc1ccc(C(C)(C)C)cc1S(=O)(=O)N1CCOCC1 | 77 | 90 | 79 | 97 | 80
O=C(NC(Nc1ncc(S(=O)(=O)c2ccc([N+](=O)[O-])cc2)s1)(C(F)(F)F)C(F)(F)F)c1ccc(Cl)cc1 | 2.6* | . | 3.1* | . | .
Cc1cccc(S(=O)(=O)c2c(N)n(/N=C/c3ccco3)c3nc4ccccc4nc23)c1 | 82 | 80 | 70 | 92 | 82
N#Cc1ccccc1Cn1c(=O)n(CCCC(=O)NCc2ccc3c(c2)OCO3)c(=O)c2ccccc21 | 64 | 59 | 73 | 69 | 40*
COc1cc(/C=N/Nc2cccc(C)c2)ccc1OC(=O)c1ccco1 | 87 | . | 74 | . | .
CC(CC(=O)Nc1nc2ccccc2[nH]1)c1ccccc1 (stereo not drawn) | 71 | 88 | 70 | 91 | 12*
CC1CC(C)(C)N(C(=O)CSc2ccc(-c3ccc(F)cc3)nn2)c2ccccc21 (stereo not drawn) | 4.9* | . | 4 | . | .
CC(C)n1c(O)c(N=NC(=O)Cn2ccc(C(F)(F)F)n2)c2ccccc21 | 96 | . | 89 | . | .
COc1ccc(-c2cnnc(N/N=C/c3ccc(O)c(O)c3)n2)cc1 | 4.5* | . | 2.9* | . | .
SMILES | bCat KO growth | HUVEC prolif 384 | HCT116 PTEN-null | Fibroblast inh | H69AR growth 86K
Cc1c(/C=N/NC(=O)C(NC(=O)c2ccc3c(c2)OCO3)C(C)C)c2ccccc2n1C (stereo not drawn) | 70 | . | 81 | . | .
CC(C)(C)C1=C(C#N)C(c2cccnc2)C(C#N)=C(N)O1 (stereo not drawn) | 101 | . | 104 | . | .
CC1=C(C(=O)Nc2ccc(C)cc2C)C(c2ccc(C)o2)NC(=S)N1 (stereo not drawn) | 100 | . | 96 | . | .
CCOc1cc(/C=C2/C(=O)N(c3ccccc3)N=C2C)ccc1OC(=O)c1cccs1 | 87 | . | 93 | . | .
CC(=O)c1ccc(NC(=S)NNC(=O)c2ccncc2)cc1 | 90 | . | 90 | . | .
CC(/C=C/C(=O)c1ccc(C)cc1)=C\c1ccccc1 | 75 | . | 76 | . | .
Clc1ccc(-n2ncc3c(NCC4CCCO4)ncnc32)cc1 (stereo not drawn) | 50 | 61 | 50 | 93 | 20*
CC(=O)N1CCc2cc(S(=O)(=O)N3c4ccccc4CC3C)ccc21 (stereo not drawn) | 87 | 59 | 98 | 58 | 20*
CN(C)c1ccc(NC(=O)CC(NCc2ccccn2)C(=O)O)cc1 (stereo not drawn) | 99 | . | 99 | . | .
O=S(=O)(c1ccc(Cl)cc1)c1snnc1-c1ccccc1 | 2.8* | 7.5* | 1.8* | 6.5* | 1.9*
O=C(O)CC(Cc1ccccc1)c1ccc2c(c1)OCO2 (stereo not drawn) | 88 | 93 | 84 | 103 | 105
